High-throughput results as filed in PubChem BioAssay.
A selection: hits, their analogues and other compounds. The true share with any hit is near 2.9%.
M1 ag parental = counter-screen for M1 agonists: effect in parental CHO-K1 cells. AID 602248. Fluo-8 calcium fluorescence; scaled to maximal ATP response, vehicle zero. activation, % at 3 µM. 360,000 compounds, 0.48% hits; in the data active = activation above about 15%;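 note: untransfected CHO-K1 host cells lacking M1 receptor as counterscreen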
OX1R antag-1 = antagonists of human orexin 1 receptor; O43613; CHO/OX1R cells, Fluo-8 calcium fluorescence, orexin A; inhibition, % at 5 µM; 330,000 compounds, 0.43% hits; AID 434989;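 active = inhibition above its plate's threshold, mean inhibition of all tested compounds on the plate plus 3 SD, cut at about 37% in these data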
Target sequence (O43613 whole entry, looked up): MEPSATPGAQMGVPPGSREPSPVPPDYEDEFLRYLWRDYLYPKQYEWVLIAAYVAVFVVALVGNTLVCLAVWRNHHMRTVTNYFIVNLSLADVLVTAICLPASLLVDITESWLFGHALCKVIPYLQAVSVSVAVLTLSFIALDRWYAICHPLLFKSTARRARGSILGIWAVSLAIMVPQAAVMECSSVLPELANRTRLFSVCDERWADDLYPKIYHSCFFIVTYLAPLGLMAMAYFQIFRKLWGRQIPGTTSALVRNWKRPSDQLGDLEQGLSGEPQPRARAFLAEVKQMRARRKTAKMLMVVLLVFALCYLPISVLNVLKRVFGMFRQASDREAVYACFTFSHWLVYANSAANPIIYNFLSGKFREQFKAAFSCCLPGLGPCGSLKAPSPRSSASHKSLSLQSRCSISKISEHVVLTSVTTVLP
OX1R antag-2 = OX1R (human) antagonism; O43613; OX1R-expressing cells, FRET antagonist read-out; inhibition, % at 6.6 µM; 330,000 compounds, 1.8% hits; AID 485270; in the data active = inhibition mostly above about 38%, no sharp cut-off; inactive = mostly below about 40%
CHO parental Ca = counter-screen: ATP calcium response change in parental CHO cells; 330,000 compounds, 0.63% hits; inhibition, % at 5.6 µM; parental CHO-K1, ATP-induced calcium, Fluo-8 fluorescence;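 active = inhibition above that plate's mean sample inhibition plus 3 SD, cut at about 26% in these data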
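Assay system: untransfected parental CHO cell line. Also added: ATP agonist challenge. Dosing: one dose, 5.6 µM nominal. Measured by: Fluo-8 fluorescence. Read-out: % inhibition. Benchmarks: ATP wells versus no-ATP DMSO wells. Repeats: no replicates.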
M1 PAM parental = nonselective activator or artifact in parental CHO-K1 calcium assay. ATP EC20, Fluo-8 calcium fluorescence; 0% at ATP EC20, 100% at ATP max. AID 602247. activation, % at 3 µM. 360,000 compounds, 0.02% hits;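 active = activation above the run cutoff, the mean activation of all test compounds plus 3 SD, cut at about 40% in these data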;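 note: peak over basal fluorescence ratio in a 140 s read after ATP addition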
CHO-K1 Ca antag = nonselective inhibitor or artifact in parental CHO-K1 cells | ATP-induced calcium, Fluo-8 fluorescence | inhibition, % at 3 µM | 360,000 compounds, 0.6% hits | AID 602250;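 active = inhibition above a per-plate cutoff, the plate's mean sample inhibition plus 3 SD, cut at about 24% in these data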
Numbers stand for hits; – = inactive; · = no result given.

SMILES	M1 ag parental	OX1R antag-1	OX1R antag-2	CHO parental Ca	M1 PAM parental	CHO-K1 Ca antag
C[C@H]1COC(=O)[C@H](CC(=O)OC(C)(C)C)C/C=C\C[C@@H](CC(=O)NCCO)C(=O)N1	–	–	–	–	–	–
C=CCn1c(C)c(/C=C/c2cc[n+](C)cc2)c2ccccc21	–	–	48	–	–	–
N#C/C(=C/c1ccc(N2CCCCC2)o1)C(=O)Nc1ccc2ccccc2c1	266	·	·	·	–	85
CCOc1ccc(NC(=O)Nc2cc(OCC(F)(F)F)cc(OCC(F)(F)F)c2)cc1	–	–	–	–	–	–
Cc1ccc(C)c(NC(=S)N2CCC(NC(=O)c3cccc(F)c3)CC2)c1	–	–	–	–	–	–
C/C(=N\Nc1nc2ccccc2s1)c1cccs1	–	–	56.5	–	–	–
O=C(N/N=C\c1cn(-c2ccccc2)nc1-c1ccccc1)c1ccc2c(c1)OCO2	–	–	77.1	–	–	–
Cn1nc([N+](=O)[O-])c(C(C#N)c2ccccn2)c(Cl)c1=O (stereo not drawn)	–	–	–	–	–	–
C=CCN(c1ccc(OC)cc1)S(=O)(=O)c1ccc(Cl)c(C(=O)OCC(=O)NC2CC2)c1	–	–	–	–	–	–
COc1cccc(Nc2c(Nc3cccc(OC)c3)c(=O)c2=O)c1	–	–	–	–	–	–
CC1(c2ccc(OC(F)F)cc2)NC(=O)N(CC(=O)Nc2ccc(F)cc2)C1=O (stereo not drawn)	25	–	–	–	–	–
O=C(Nc1ccc(C(=O)NCc2ccccc2)cc1)C1=CSCCO1	–	–	–	–	–	–
O=C1Nc2ccccc2/C1=C/c1ccc([N+](=O)[O-])cc1	–	–	–	–	–	–
O=C(CN1C(=O)NC2(CCCC2)C1=O)OCCOc1ccccc1	–	–	–	–	–	–
O=C(OCc1ccccc1)N1CCC2CC1c1ccc(N3CCNCC3)cc12 (stereo not drawn)	–	·	·	·	–	–
Cc1c(C(=O)NNS(=O)(=O)c2ccccc2)sc(=S)n1C	–	–	–	–	–	–
O=C(c1ccco1)N1CCN(S(=O)(=O)c2ccccc2)CC1	–	–	–	–	–	–
COc1ccc(CN(C)S(=O)(=O)c2nnc(NC(=O)c3ccccc3OC)s2)cc1OC	–	–	48.9	–	–	–
CN(C)S(=O)(=O)N1CCC(Oc2ccc(C(=O)NC3Cc4ccccc4C3)cc2)CC1	–	–	–	–	–	–
Cn1cc(S(=O)(=O)N2CCCC2)cc1C(=O)NCc1ccc(Cl)cc1	–	–	–	–	–	–
O=S(=O)(c1ccccc1F)N1CCN(c2nc(-c3cccnc3)nc3ccccc23)CC1	–	–	–	–	–	–
CCc1nccn1C(=O)c1cnn2c(C(F)F)cc(-c3ccccc3)nc12	·	–	66	–	·	·
Cc1ccc(OCCSc2nc3ccccc3n2CCC(=O)O)cc1	–	–	49	–	–	–
COc1cc(C2=NOC(C(=O)Nc3ccc4c(c3)OCO4)C2)cc(OC)c1OC (stereo not drawn)	18	·	·	·	–	–
CCC(CC)C(=O)Nc1cccc(C(=O)Nc2ccc(S(=O)(=O)Nc3ccc(C)cc3)cc2)c1	–	55	54	–	–	–
SMILES	M1 ag parental	OX1R antag-1	OX1R antag-2	CHO parental Ca	M1 PAM parental	CHO-K1 Ca antag
NC(=O)c1cc2ccc(O)cc2oc1=Nc1ccccc1	–	·	·	·	–	24
CC(NC(=O)COC(=O)c1ccccc1O)c1ccccc1 (stereo not drawn)	–	·	·	·	–	–
O=[N+]([O-])c1ccc(S(=O)(=O)NCCCc2ccccc2)cc1	–	–	–	–	–	–
COc1ccc(NC(=O)Nc2cc(C(C)(C)C)on2)cc1OC	–	–	–	–	–	–
CCOc1ccc(/C=N/NC(=O)c2nnn(-c3nonc3N)c2-c2cccs2)cc1	34	–	–	–	–	–
CC1(C(=O)NCCc2ccccc2)Cc2c(-c3cccc(C(N)=O)c3)ccnc2O1 (stereo not drawn)	–	·	·	·	–	–
CCNc1nc2c(c(=O)n(C)c(=O)n2C)n1Cc1ccc(Cl)cc1	–	–	–	36.3	–	–
CCN(C(=O)COc1cc(=O)n(CC)c2ccccc12)c1cccc(Cl)c1	–	–	47	–	–	–
COc1ccccc1NC(=O)C(C)Sc1nc2ccccc2c(=O)n1CC1CCCO1 (stereo not drawn)	–	–	–	–	–	–
COc1cccc(Nc2nc3ccccc3nc2NS(=O)(=O)c2cccs2)c1	–	–	42.5	–	–	–
COc1ccc(NC(=O)Nc2ccc3c(c2)C(=O)N([C@@H](C)CO)C[C@@H](C)[C@@H](CN(C)CC2CCCCC2)O3)cc1	–	–	–	–	–	–
Cc1ccc(NC(=S)N2CCC(c3ccccc3)C2)c(Cl)c1 (stereo not drawn)	–	–	–	–	–	–
Cc1ccc(S(=O)(=O)c2cc3c(=O)n4ccccc4nc3n(CCCN3CCOCC3)c2=N)cc1C	–	–	–	–	–	–
O=C(O)C1=CC[C@@H](c2ccc(Cl)cc2)N(S(=O)(=O)c2ccc(Cl)cc2)[C@H]1c1ccc(Br)cc1	–	–	–	–	–	–
CN(C1=C(NC(=O)c2ccccc2)C(=O)c2ccccc2C1=O)C1CCS(=O)(=O)C1 (stereo not drawn)	–	–	84.8	–	–	–
CCOC(=O)C(=O)N(C)c1c(CC)nc2c(OCc3cccc(Cl)c3)cccn12	–	·	·	·	–	–
CC(C)Cc1ccc(C(C)C(=O)Nc2cccnc2)cc1 (stereo not drawn)	16	90	–	69	–	–
CC1(C(=O)N2CC3(CC(c4cccc([N+](=O)[O-])c4)=NO3)C[C@H]2C(=O)NCC(N)=O)CC1 (stereo partly drawn)	–	–	48.4	–	–	–
O=C(Nc1nccs1)c1ccc([N+](=O)[O-])cc1	–	–	41.6	–	–	–
CC(C)(C)OC(=O)N1CCN(C(c2ccnc3ccccc23)c2nnnn2-c2ccc3c(c2)OCCO3)CC1 (stereo not drawn)	–	·	·	·	–	–
COCCn1c(=NC(=O)CSCC(=O)N2CCOCC2)sc2ccccc21	–	–	–	–	–	–
COc1ccccc1/C=C/CN1CCC(n2nccc2NC(=O)CCc2ccccc2)CC1	15	–	–	–	–	24
Cc1ccc(-c2nc(CSCC(=O)N3CCN(c4ccccn4)CC3)c(C)o2)cc1	–	–	–	–	–	–
COc1cccc(NC(=O)CS(=O)(=O)c2cccc3nsnc23)c1	–	–	–	–	–	–
COc1ccc(NC(=O)N(C)C[C@H]2Oc3ccc(NC(=O)Nc4c(C)noc4C)cc3C(=O)N([C@H](C)CO)C[C@@H]2C)cc1	–	–	–	–	–	–
SMILES	M1 ag parental	OX1R antag-1	OX1R antag-2	CHO parental Ca	M1 PAM parental	CHO-K1 Ca antag
N#Cc1ccc(OS(=O)(=O)c2ccc(-c3ccon3)s2)cc1	–	–	–	34	–	–
Nc1nnc(SCC(=O)NNC(=O)c2ccc(F)cc2)s1	–	–	–	–	–	–
O=[N+]([O-])c1ccc(C[n+]2cccc3c4ccccc4ccc32)cc1	–	–	49	–	–	–
Cc1ccccc1C(=O)c1cccn1CC(=O)NCC(C)c1ccccc1 (stereo not drawn)	–	–	39	–	–	–
COc1ccc(-c2csc(NC(=O)c3c(OC)cccc3OC)n2)cc1	–	–	68	–	–	–
CC(=O)c1ccc(NS(=O)(=O)c2ccc(C)cc2)cc1	–	–	–	–	–	27
O=C(NCc1ccccc1)c1ccc2nnsc2c1	·	–	–	–	·	·
CCC(=O)c1ccc(OCC(=O)Nc2cccc(S(=O)(=O)N3CCCCCC3)c2)cc1	18	·	·	·	–	36
